Measured values reported in ChEMBL document CHEMBL3596093, “Synthesis and antimicrobial evaluation of 5-aryl-1,2,4-triazole-3-thione derivatives containing a rhodanine moiety” (2015).
In brackets after ≈: the same amount, converted by molar mass.

Assays:
Salmonella typhimurium = test: Antibacterial activity against Salmonella typhimurium 2421 after 24 hrs by two-fold serial dilution method; type: functional, Salmonella enterica subsp. enterica serovar Typhimurium; details: Salmonella enterica, 2421, 24 h
Procedure, shortened: (§1)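 Strains grown to mid-log phase in Mueller-Hinton broth, then diluted 1000-fold in the same broth to about 10^5 CFU/mL. Compounds were made up as DMSO stocks and two-fold serially diluted from a final top concentration of 64 µg/mL. Incubation was 37 °C for 24 h. Growth was read as absorbance at 630 nm on a microplate reader. MIC assays were run in triplicate.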

Candida albicans = test: Antifungal activity against Candida albicans 7535 after 24 hrs by two-fold serial dilution method; type: functional; details: Candida albicans, 7535, 24 h
Staphylococcus aureus [1] = test: Antibacterial activity against methicillin-resistant Staphylococcus aureus CCARM 3167 after 24 hrs by two-fold serial dilution method; type: functional; details: CCARM 3167, 24 h
Procedure, shortened: (§2)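 Broth microdilution MIC. Bacteria grown to mid-log phase in Mueller-Hinton broth, diluted 1000-fold, about 10^5 CFU/mL. Compounds from DMSO stocks, two-fold serial dilution from a final 64 µg/mL. Incubation at 37 °C for 24 h. Growth read as absorbance at 630 nm on a microplate reader. Run in triplicate.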

Escherichia coli [2] = test: Antibacterial activity against Escherichia coli CCARM 1356 after 24 hrs by two-fold serial dilution method; type: functional; details: CCARM 1356, 24 h; procedure, shortened: as §1
Escherichia coli [3] = test: Ratio of MBC to MIC for Escherichia coli KCTC 1924; type: functional
Procedure, shortened: (§3)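 The ratio divides MBC by MIC for the same strain. MIC comes from two-fold broth microdilution in Mueller-Hinton broth (about 10^5 CFU/mL, 37 °C, 24 h, absorbance at 630 nm). MBC comes from subculturing 5 µL from clear wells onto Mueller-Hinton agar for another 24 h at 37 °C, taken as the lowest concentration with no colonies.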

Staphylococcus aureus [4] = test: Antibacterial activity against Staphylococcus aureus KCTC 503 after 24 hrs by two-fold serial dilution method; type: functional; details: KCTC 503, 24 h; procedure, shortened: as §1
Staphylococcus aureus [5] = test: Antibacterial activity against methicillin-resistant Staphylococcus aureus CCARM 3506 after 24 hrs by two-fold serial dilution method; type: functional; details: CCARM 3506, 24 h; procedure, shortened: as §2
Staphylococcus aureus [6] = test: Antibacterial activity against quinolone-resistant Staphylococcus aureus CCARM 3505 after 24 hrs by two-fold serial dilution method; type: functional; details: CCARM 3505, 24 h; procedure, shortened: as §2
Pseudomonas aeruginosa [7] = test: Antibacterial activity against Pseudomonas aeruginosa 2004 after 24 hrs by two-fold serial dilution method; type: functional; details: Pseudomonas aeruginosa, 2004, 24 h; procedure, shortened: as §1
Staphylococcus aureus [8] = test: Antibacterial activity against quinolone-resistant Staphylococcus aureus CCARM 3519 after 24 hrs by two-fold serial dilution method; type: functional; details: CCARM 3519, 24 h; procedure, shortened: as §2
Escherichia coli [9] = test: Antibacterial activity against Escherichia coli KCTC 1924 after 24 hrs by two-fold serial dilution method; type: functional; details: KCTC 1924, 24 h; procedure, shortened: as §1
Pseudomonas aeruginosa [10] = test: Antibacterial activity against Pseudomonas aeruginosa 2742 after 24 hrs by two-fold serial dilution method; type: functional; details: Pseudomonas aeruginosa, 2742, 24 h; procedure, shortened: as §1
Staphylococcus aureus [11] = test: Antibacterial activity against Staphylococcus aureus KCTC 209 after 24 hrs by two-fold serial dilution method; type: functional; details: KCTC 209, 24 h; procedure, shortened: as §1
Streptococcus mutans [12] = test: Antibacterial activity against Streptococcus mutans 3065 after 24 hrs by two-fold serial dilution method; type: functional; details: Streptococcus mutans, 3065, 24 h; procedure, shortened: as §1
Escherichia coli [13] = test: Bactericidal activity against Escherichia coli KCTC 1924 after 24 hrs by agar plate method; type: functional; details: KCTC 1924, 24 h
Procedure, shortened: (§4)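 Samples of 5 µL from MIC wells with no visible growth were plated onto fresh Mueller-Hinton agar and incubated a further 24 h at 37 °C. MBC is the lowest concentration giving no visible colony growth on the agar. Assays were run in triplicate.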

Staphylococcus aureus [14] = test: Antibacterial activity against Staphylococcus aureus RN4220 after 24 hrs by two-fold serial dilution method; type: functional; details: RN4220, 24 h; procedure, shortened: as §2
Staphylococcus aureus [15] = test: Bactericidal activity against Staphylococcus aureus RN4220 after 24 hrs by agar plate method; type: functional; details: RN4220, 24 h; procedure, shortened: as §4
Staphylococcus aureus [16] = test: Bactericidal activity against methicillin-resistant Staphylococcus aureus CCARM 3167 after 24 hrs by agar plate method; type: functional; details: CCARM 3167, 24 h
Procedure, shortened: (§5)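 5 µL from each well without visible growth plated on fresh Mueller-Hinton agar, then 37 °C for a further 24 h. MBC is the lowest concentration giving no visible colonies. Run in triplicate.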

Staphylococcus aureus [17] = test: Bactericidal activity against quinolone-resistant Staphylococcus aureus CCARM 3505 after 24 hrs by agar plate method; type: functional; details: CCARM 3505, 24 h; procedure, shortened: as §5
Staphylococcus aureus [18] = test: Bactericidal activity against Staphylococcus aureus KCTC 503 after 24 hrs by agar plate method; type: functional; details: KCTC 503, 24 h; procedure, shortened: as §5
Staphylococcus aureus [19] = test: Bactericidal activity against quinolone-resistant Staphylococcus aureus CCARM 3519 after 24 hrs by agar plate method; type: functional; details: CCARM 3519, 24 h; procedure, shortened: as §5
Staphylococcus aureus [20] = test: Ratio of MBC to MIC for Staphylococcus aureus KCTC 503; type: functional; procedure, shortened: as §3
Staphylococcus aureus [21] = test: Bactericidal activity against methicillin-resistant Staphylococcus aureus CCARM 3506 after 24 hrs by agar plate method; type: functional; details: CCARM 3506, 24 h; procedure, shortened: as §5
Streptococcus mutans [22] = test: Bactericidal activity against Streptococcus mutans 3065 after 24 hrs by agar plate method; type: functional; details: Streptococcus mutans, 3065, 24 h; procedure, shortened: as §4
[23] = test system: Staphylococcus aureus subsp. aureus RN4220; test: Ratio of MBC to MIC for Staphylococcus aureus RN4220; type: functional; procedure, shortened: as §3

| Structure (SMILES) | MIC (Salmonella typhimurium) [µg/mL] | MIC (Candida albicans) [µg/mL] | MIC (Staphylococcus aureus [1]) [µg/mL] | MIC (Escherichia coli [2]) [µg/mL] | MIC (Staphylococcus aureus [4]) [µg/mL] | MIC (Staphylococcus aureus [5]) [µg/mL] | MIC (Staphylococcus aureus [6]) [µg/mL] | MIC (Pseudomonas aeruginosa [7]) [µg/mL] | MIC (Staphylococcus aureus [8]) [µg/mL] | MIC (Escherichia coli [9]) [µg/mL] | MIC (Pseudomonas aeruginosa [10]) [µg/mL] | MIC (Staphylococcus aureus [11]) [µg/mL] | MIC (Streptococcus mutans [12]) [µg/mL] | MIC (Staphylococcus aureus [14]) [µg/mL] | MBC (Staphylococcus aureus [15]) [µg/mL] | MBC (Staphylococcus aureus [16]) [µg/mL] | MBC (Staphylococcus aureus [17]) [µg/mL] | MBC (Staphylococcus aureus [18]) [µg/mL] | MBC (Staphylococcus aureus [19]) [µg/mL] | MBC (Staphylococcus aureus [21]) [µg/mL] | further results |
| --- | --- | --- | --- | --- | --- | --- | --- | --- | --- | --- | --- | --- | --- | --- | --- | --- | --- | --- | --- | --- | --- |
| O=C(O)CN1C(=O)/C(=C/c2ccc(/C=N/n3c(-c4ccccc4Cl)n[nH]c3=S)cc2)SC1=S | > 128 | > 64 | > 64 | > 128 | > 64 | > 64 | > 64 | > 128 | > 64 | 64 (≈ 124 µM) | > 128 | > 64 | > 64 | 64 (≈ 124 µM) | 256 (≈ 496 µM) |  |  |  |  |  | Ratio (Escherichia coli [3]): <=4; MBC (Escherichia coli [13]): 128 µg/mL (≈ 248 µM) |
| Cc1ccccc1-c1n[nH]c(=S)n1/N=C/c1ccc(/C=C2\SC(=S)N([C@@H](Cc3ccccc3)C(=O)O)C2=O)cc1 | > 128 | > 64 | 16 (≈ 27.3 µM) | > 128 | 16 (≈ 27.3 µM) | 16 (≈ 27.3 µM) | 16 (≈ 27.3 µM) | > 128 | 16 (≈ 27.3 µM) | 64 (≈ 109 µM) | > 128 | > 64 | 8 (≈ 13.7 µM) | 16 (≈ 27.3 µM) | 64 (≈ 109 µM) | 32 (≈ 54.6 µM) | 64 (≈ 109 µM) | 32 (≈ 54.6 µM) | > 128 | 64 (≈ 109 µM) | Ratio (Escherichia coli [3]): <=4; MBC (Escherichia coli [13]): 64 µg/mL (≈ 109 µM); Ratio (Staphylococcus aureus [20]): <=4; MBC (Streptococcus mutans [22]): 16 µg/mL (≈ 27.3 µM) |
| Cc1cccc(-c2n[nH]c(=S)n2/N=C/c2ccc(/C=C3\SC(=S)N([C@@H](Cc4ccccc4)C(=O)O)C3=O)cc2)c1 | > 128 | > 64 | 16 (≈ 27.3 µM) | > 128 | 64 (≈ 109 µM) | 16 (≈ 27.3 µM) | 16 (≈ 27.3 µM) | > 128 | 16 (≈ 27.3 µM) | > 128 | > 128 | > 64 | 64 (≈ 109 µM) | 32 (≈ 54.6 µM) | 32 (≈ 54.6 µM) | 128 (≈ 219 µM) | 64 (≈ 109 µM) | 128 (≈ 219 µM) | 128 (≈ 219 µM) | 64 (≈ 109 µM) | Ratio (Staphylococcus aureus [20]): <=4; MBC (Streptococcus mutans [22]): 256 µg/mL (≈ 437 µM) |
| O=C(O)[C@H](Cc1ccccc1)N1C(=O)/C(=C/c2ccc(/C=N/n3c(-c4ccc(Cl)cc4)n[nH]c3=S)cc2)SC1=S | > 128 | > 64 | 8 (≈ 13.2 µM) | > 128 | 16 (≈ 26.4 µM) | 16 (≈ 26.4 µM) | 16 (≈ 26.4 µM) | > 128 | 16 (≈ 26.4 µM) | > 128 | > 128 | > 64 | 16 (≈ 26.4 µM) | 8 (≈ 13.2 µM) | 16 (≈ 26.4 µM) | 64 (≈ 106 µM) | 64 (≈ 106 µM) | 128 (≈ 211 µM) | 128 (≈ 211 µM) | 128 (≈ 211 µM) | Ratio [23]: 2; MBC (Streptococcus mutans [22]): 32 µg/mL (≈ 52.8 µM) |
| O=C(O)[C@H](Cc1ccccc1)N1C(=O)/C(=C/c2ccc(/C=N/n3c(-c4ccccc4Br)n[nH]c3=S)cc2)SC1=S | > 128 | > 64 | 8 (≈ 12.3 µM) | > 128 | 8 (≈ 12.3 µM) | 16 (≈ 24.6 µM) | 8 (≈ 12.3 µM) | > 128 | 8 (≈ 12.3 µM) | > 128 | > 128 | > 64 | 8 (≈ 12.3 µM) | 8 (≈ 12.3 µM) | 16 (≈ 24.6 µM) | 16 (≈ 24.6 µM) | 32 (≈ 49.2 µM) | 8 (≈ 12.3 µM) | 32 (≈ 49.2 µM) | 32 (≈ 49.2 µM) | Ratio [23]: 2; Ratio (Staphylococcus aureus [20]): <=4; MBC (Streptococcus mutans [22]): 32 µg/mL (≈ 49.2 µM) |
